Laboratory results from ChEMBL document CHEMBL2029310 (Bioorg Med Chem Lett, 2012).
Values belong to the compound of their own block, whether it stands above or below them. Active and inactive are the calls of the source. No cut-off for these calls is given here.

Experiments:
[1] = target: T1, Rap guanine nucleotide exchange factor 4 (Homo sapiens, UniProt Q8WZA2); test: Competitive inhibition of Epac2 using fluorescent nucleotide analog 8-NBD-cAMP by fluorescence analysis
Target sequence in this assay (Q8WZA2 whole entry): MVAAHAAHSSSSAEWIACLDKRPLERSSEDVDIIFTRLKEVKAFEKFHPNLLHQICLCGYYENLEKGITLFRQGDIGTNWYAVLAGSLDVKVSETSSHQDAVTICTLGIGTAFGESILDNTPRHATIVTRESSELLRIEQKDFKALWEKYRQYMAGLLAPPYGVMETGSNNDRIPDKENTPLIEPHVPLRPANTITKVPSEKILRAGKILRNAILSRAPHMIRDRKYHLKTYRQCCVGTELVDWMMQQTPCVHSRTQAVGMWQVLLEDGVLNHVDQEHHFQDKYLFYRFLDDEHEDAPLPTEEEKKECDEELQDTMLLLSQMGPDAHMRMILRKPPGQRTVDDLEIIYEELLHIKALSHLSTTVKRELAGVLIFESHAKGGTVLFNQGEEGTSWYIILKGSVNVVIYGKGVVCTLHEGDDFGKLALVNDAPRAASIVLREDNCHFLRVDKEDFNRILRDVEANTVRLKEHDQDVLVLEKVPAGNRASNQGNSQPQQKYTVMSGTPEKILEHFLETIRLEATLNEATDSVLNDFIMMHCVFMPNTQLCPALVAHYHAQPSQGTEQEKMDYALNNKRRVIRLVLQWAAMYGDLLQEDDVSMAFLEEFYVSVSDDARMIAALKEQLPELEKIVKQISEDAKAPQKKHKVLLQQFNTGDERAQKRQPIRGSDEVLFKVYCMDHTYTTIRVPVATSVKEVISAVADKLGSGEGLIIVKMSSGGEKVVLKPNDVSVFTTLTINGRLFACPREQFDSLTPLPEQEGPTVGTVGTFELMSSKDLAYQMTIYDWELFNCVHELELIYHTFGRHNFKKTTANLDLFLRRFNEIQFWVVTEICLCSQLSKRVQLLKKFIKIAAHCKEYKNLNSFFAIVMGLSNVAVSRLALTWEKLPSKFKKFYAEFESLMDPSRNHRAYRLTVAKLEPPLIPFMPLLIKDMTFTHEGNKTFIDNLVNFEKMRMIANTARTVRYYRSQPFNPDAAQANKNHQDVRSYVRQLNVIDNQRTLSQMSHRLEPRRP

[2] = Inhibition of PKA type2 activation at 25 uM
[3] = target: T2, Rap guanine nucleotide exchange factor 3 (Homo sapiens) (UniProt O95398); test: Inhibition of Epac1 at 25 uM in presence of equal molar concentration of cAMP
T2 sequence (whole entry): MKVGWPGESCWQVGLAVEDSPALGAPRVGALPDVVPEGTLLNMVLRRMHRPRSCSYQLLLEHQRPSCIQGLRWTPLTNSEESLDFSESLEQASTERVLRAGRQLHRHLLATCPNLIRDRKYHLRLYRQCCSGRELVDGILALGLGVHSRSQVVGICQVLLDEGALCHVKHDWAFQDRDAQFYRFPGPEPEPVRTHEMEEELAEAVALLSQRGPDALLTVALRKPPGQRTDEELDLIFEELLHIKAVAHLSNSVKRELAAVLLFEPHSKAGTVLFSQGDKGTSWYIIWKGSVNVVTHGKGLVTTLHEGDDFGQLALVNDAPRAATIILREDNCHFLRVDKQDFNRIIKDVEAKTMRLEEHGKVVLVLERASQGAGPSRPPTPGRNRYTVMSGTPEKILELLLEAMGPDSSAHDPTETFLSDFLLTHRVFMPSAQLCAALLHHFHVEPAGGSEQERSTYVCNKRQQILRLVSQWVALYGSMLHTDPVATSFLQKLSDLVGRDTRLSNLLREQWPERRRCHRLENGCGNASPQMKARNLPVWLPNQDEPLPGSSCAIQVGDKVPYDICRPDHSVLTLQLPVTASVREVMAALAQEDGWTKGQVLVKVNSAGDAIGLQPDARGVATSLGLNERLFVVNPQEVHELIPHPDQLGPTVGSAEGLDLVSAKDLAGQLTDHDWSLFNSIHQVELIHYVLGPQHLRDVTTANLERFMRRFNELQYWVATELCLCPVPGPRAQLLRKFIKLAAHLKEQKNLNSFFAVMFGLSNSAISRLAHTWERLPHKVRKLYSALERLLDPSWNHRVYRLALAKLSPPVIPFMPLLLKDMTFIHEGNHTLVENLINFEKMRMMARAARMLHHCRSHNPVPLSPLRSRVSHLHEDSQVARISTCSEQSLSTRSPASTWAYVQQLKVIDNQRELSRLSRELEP

[4] = Inhibition of PKA type1 activation at 25 uM
[5] = target: T1, Rap guanine nucleotide exchange factor 4; test: Inhibition of Epac2 at 25 uM in presence of equal molar concentration of cAMP
Target sequence in this assay (Q8WZA2 whole entry, looked up): as the sequence (Q8WZA2 whole entry) above

[6] = target: T2, Rap guanine nucleotide exchange factor 3 (Homo sapiens); test: Inhibition of recombinant Epac1-mediated Akt phosphorylation at S473 expressed in 007-AM-stimulated HEK293 cells at 10 uM administered 5 mins prior to 007-AM by Western blot analysis; assay type: cell-based
How it was run: (§1)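 HEK293/Epac1 or HEK293/Epac2 cells were pretreated, or not, with 10 μM antagonist for 5 min. They were then stimulated with 10 μM 007-AM, the membrane-permeable Epac-selective agonist. Cell lysates were immunoblotted with PKB antibodies specific for phospho-Ser473 and phospho-Thr308.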

[7] = target: T1, Rap guanine nucleotide exchange factor 4; test: Inhibition of recombinant Epac2-mediated Akt phosphorylation at S473 expressed in 007-AM-stimulated HEK293 cells at 10 uM administered 5 mins prior to 007-AM by Western blot analysis; assay type: cell-based; how it was run: as §1
Target sequence in this assay (Q8WZA2 whole entry, looked up): as the sequence (Q8WZA2 whole entry) above

[8] = target: T2, Rap guanine nucleotide exchange factor 3 (Homo sapiens); test: Inhibition of recombinant Epac1-mediated Akt phosphorylation at T308 expressed in 007-AM-stimulated HEK293 cells at 10 uM administered 5 mins prior to 007-AM by Western blot analysis; assay type: cell-based; how it was run: as §1
[9] = target: T1, Rap guanine nucleotide exchange factor 4; test: Inhibition of recombinant Epac2-mediated Akt phosphorylation at T308 expressed in 007-AM-stimulated HEK293 cells at 10 uM administered 5 mins prior to 007-AM by Western blot analysis; assay type: cell-based; how it was run: as §1
Target sequence in this assay (Q8WZA2 whole entry, looked up): as the sequence (Q8WZA2 whole entry) above

[10] = target: T1, Rap guanine nucleotide exchange factor 4; test: Inhibition of cAMP-mediated recombinant Epac2 GEF activity at 25 uM by fluorescence analysis in presence of cAMP
Target sequence in this assay (Q8WZA2 whole entry, looked up): as the sequence (Q8WZA2 whole entry) above

[11] = target: T2, Rap guanine nucleotide exchange factor 3 (Homo sapiens); test: Inhibition of recombinant Epac1-mediated Rap1-GDP exchange activity at 25 uM by fluorescence analysis in presence of cAMP

- IC50 [1]: > 300 µM
SMILES: Cc1ccc(NC(=O)CSc2nc(C3CCCCC3)c(C#N)c(=O)[nH]2)cc1

- IC50 [1]: 15.7 µM
SMILES: Cc1ccc(CSc2nc(C3CCCCC3)c(C#N)c(=O)[nH]2)c(C)c1

- IC50 [1]: 127 µM
SMILES: Cc1ccc(C)c(CSc2nc(C3CCN(C)CC3)c(C#N)c(=O)[nH]2)c1

- IC50 [1]: > 300 µM
SMILES: N#Cc1c(C2CCCCC2)nc(SCC(=O)O)[nH]c1=O

- IC50 [1]: 8.4 µM
- inhibition [2]: inactive
- inhibition [3]: Active
- inhibition [4]: inactive
- inhibition [5]: Active
SMILES: Cc1ccc(C)c(CSc2nc(C3CCCCC3)c(C#N)c(=O)[nH]2)c1

- IC50 [1]: 12.7 µM
SMILES: Cc1ccc(C)c(CSc2nc(C(C)C)c(C#N)c(=O)[nH]2)c1

- IC50 [1]: 30.5 µM
SMILES: N#Cc1c(C2CCCCC2)nc(SCc2ccccc2)[nH]c1=O

- inhibition [6]: Active
- IC50 [1]: 4 µM
- inhibition [2]: inactive
- inhibition [4]: inactive
- inhibition [7]: Active
- inhibition [8]: Active
- inhibition [9]: Active
- inhibition [10]: Active
SMILES: Cc1ccc(C)c(CSc2nc(C3CC3)c(C#N)c(=O)[nH]2)c1

- inhibition [2]: Active
- inhibition [4]: Active
SMILES: O=S(=O)(NCCNC/C=C/c1ccc(Br)cc1)c1cccc2cnccc12

- inhibition [6]: Active
- IC50 [1]: 5.9 µM
- inhibition [2]: inactive
- inhibition [4]: inactive
- inhibition [7]: Active
- inhibition [8]: Active
- inhibition [9]: Active
- inhibition [10]: Active
- inhibition [11]: Active
SMILES: Cc1ccc(C)c(CSc2nc(C3CCCC3)c(C#N)c(=O)[nH]2)c1

- IC50 [1]: > 300 µM
SMILES: N#Cc1c(C2CCCCC2)nc(S)[nH]c1=O

- IC50 [1]: > 300 µM
SMILES: N#Cc1c(C2CCCCC2)nc(Nc2ccccc2)[nH]c1=O

- IC50 [1]: > 300 µM
SMILES: Cc1ccc(C)c(CSc2nc(C3CCNCC3)c(C#N)c(=O)[nH]2)c1

- IC50 [1]: 7 µM
SMILES: Cc1cc(C)cc(CSc2nc(C3CCCCC3)c(C#N)c(=O)[nH]2)c1

- IC50 [1]: > 300 µM
SMILES: N#Cc1c(C2CCCCC2)nc(SCC(=O)Nc2ccccc2)[nH]c1=O

- IC50 [1]: 38.7 µM
SMILES: Cc1ccc(CSc2nc(C3CCCCC3)c(C#N)c(=O)[nH]2)cc1

- IC50 [1]: > 300 µM
SMILES: N#Cc1c(C2CCCCC2)nc(Nc2ccc(Cl)cc2)[nH]c1=O

- IC50 [1]: > 300 µM
SMILES: Cc1cc(C)c(NC(=O)CSc2nc(C3CCCCC3)c(C#N)c(=O)[nH]2)c(C)c1

- IC50 [1]: 11.6 µM
SMILES: Cc1cc(C)c(CSc2nc(C3CCCCC3)c(C#N)c(=O)[nH]2)c(C)c1
